Activity calls are given as the source filed them. The calls are words filed in the database; no cut-off is given here.
Columns and labels:
[1] = Apparent permeability of the compound at 200 uM incubated for 5 hrs by PAMPA assay; assay type: ADME
Method in brief: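 PAMPA using an artificial lipid/oil/lipid trilayer membrane separating donor and acceptor wells. Compound was quantified by absorbance at 280 nm, or at 320 nm for some compounds. Runs were in triplicate, and the reported values are averages of three experiments.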

[2] = biological target: T1, Toll-like receptor 7 (Homo sapiens, UniProt Q9NYK1); assay: Agonist activity at TLR7 in human Ramos-blue cells assessed as increase in NFkappaB activation incubated for 72 hrs by quanti-blue/SEAP reporter gene based assay; assay type: cell-based
T1 sequence (Q9NYK1 whole entry): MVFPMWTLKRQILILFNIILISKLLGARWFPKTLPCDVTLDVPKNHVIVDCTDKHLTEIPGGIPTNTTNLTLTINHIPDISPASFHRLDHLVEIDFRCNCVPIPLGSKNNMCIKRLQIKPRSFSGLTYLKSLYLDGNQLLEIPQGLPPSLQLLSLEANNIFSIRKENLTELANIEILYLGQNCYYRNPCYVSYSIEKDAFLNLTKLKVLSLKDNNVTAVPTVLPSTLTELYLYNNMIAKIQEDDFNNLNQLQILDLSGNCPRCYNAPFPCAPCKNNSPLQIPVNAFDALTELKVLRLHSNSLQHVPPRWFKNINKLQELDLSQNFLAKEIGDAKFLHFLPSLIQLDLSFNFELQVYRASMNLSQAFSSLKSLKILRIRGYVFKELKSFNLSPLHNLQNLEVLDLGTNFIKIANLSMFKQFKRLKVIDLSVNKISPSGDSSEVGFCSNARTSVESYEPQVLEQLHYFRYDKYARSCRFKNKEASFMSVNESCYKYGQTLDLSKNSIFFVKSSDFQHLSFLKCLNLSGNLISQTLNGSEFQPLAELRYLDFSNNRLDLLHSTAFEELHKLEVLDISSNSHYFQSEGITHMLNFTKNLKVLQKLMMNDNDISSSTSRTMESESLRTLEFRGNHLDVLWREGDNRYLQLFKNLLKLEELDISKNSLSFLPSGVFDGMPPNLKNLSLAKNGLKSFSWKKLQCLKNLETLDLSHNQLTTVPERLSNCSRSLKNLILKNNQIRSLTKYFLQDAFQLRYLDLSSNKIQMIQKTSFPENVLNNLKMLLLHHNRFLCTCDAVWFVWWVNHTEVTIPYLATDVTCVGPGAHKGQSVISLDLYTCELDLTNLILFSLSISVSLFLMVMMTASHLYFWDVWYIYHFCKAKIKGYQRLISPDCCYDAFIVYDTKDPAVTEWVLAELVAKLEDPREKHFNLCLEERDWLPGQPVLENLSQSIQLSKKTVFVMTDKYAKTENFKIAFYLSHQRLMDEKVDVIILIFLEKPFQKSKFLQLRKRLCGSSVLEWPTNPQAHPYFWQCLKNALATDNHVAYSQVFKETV

[3] = biological target: T2, Toll-like receptor 8 (Homo sapiens) (UniProt Q9NR97); assay: Agonist activity at TLR8 in GM-CSF induced human MDM cells assessed as increase in TNFalpha release at 80 to 2000 nM measured after 6 hrs; assay type: cell-based; details: filed as agonist, dose 80-2000 nM
T2 sequence (whole entry): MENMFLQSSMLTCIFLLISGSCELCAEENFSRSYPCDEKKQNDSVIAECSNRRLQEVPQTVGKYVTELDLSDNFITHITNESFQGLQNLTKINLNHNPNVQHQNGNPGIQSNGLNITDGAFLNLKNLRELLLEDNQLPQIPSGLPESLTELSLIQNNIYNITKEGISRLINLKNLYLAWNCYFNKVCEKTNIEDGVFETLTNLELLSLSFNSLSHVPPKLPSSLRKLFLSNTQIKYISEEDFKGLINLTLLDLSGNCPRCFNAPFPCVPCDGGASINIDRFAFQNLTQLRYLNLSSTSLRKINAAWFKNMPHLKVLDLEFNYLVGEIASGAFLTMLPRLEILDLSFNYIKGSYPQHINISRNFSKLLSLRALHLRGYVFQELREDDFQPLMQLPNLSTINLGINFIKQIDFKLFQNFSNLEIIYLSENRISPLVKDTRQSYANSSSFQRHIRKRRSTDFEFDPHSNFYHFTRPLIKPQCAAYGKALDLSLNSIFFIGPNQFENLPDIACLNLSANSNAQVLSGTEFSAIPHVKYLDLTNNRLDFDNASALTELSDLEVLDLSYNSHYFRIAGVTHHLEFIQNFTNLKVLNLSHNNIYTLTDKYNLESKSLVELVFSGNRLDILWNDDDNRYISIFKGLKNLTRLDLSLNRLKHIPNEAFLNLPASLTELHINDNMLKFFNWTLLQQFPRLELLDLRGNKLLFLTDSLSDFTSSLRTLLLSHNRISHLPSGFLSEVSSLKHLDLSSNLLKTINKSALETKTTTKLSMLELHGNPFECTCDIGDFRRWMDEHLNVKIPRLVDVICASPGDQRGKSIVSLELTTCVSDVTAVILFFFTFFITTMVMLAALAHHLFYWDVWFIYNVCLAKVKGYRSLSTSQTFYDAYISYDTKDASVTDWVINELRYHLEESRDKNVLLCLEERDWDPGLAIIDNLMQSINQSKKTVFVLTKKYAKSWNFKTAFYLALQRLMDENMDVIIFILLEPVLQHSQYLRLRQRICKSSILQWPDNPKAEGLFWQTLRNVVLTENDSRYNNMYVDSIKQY

[4] = biological target: T2, Toll-like receptor 8 (Homo sapiens); assay: Agonist activity at TLR8 in GM-CSF induced human MDM cells assessed as increase in IL-6 release at 80 to 2000 nM measured after 6 hrs; assay type: cell-based; details: filed as agonist, dose 80-2000 nM

Compound	Papp at 5 h, 200 µM [1] [×10⁻⁶ cm/s]	other results
CCCCc1nc2c(N)nc3ccccc3c2n1Cc1ccc(N)cc1	8.51	EC50 [2]: 0.069 µM
CCCCc1nc2c(N)nc3ccccc3c2n1Cc1ccc(NC(C)=O)cc1	3.45	–
CCCCc1nc2c(N)nc3ccccc3c2n1Cc1ccc(NC(=O)CCCCCN)cc1	0.436	–
CCCCc1nc2c(N)nc3ccccc3c2n1Cc1ccc(NC(=O)CCNC(=O)OC(C)(C)C)cc1	0.434	–
CCCCc1nc2c(N)nc3ccccc3c2n1Cc1ccc(NC(=O)CN)cc1	0.834	–
CCCCOC(=O)Cc1ccc(Cn2c(CCCC)nc3c(N)nc4ccccc4c32)cc1	14.2	–
CCCCc1nc2c(N)nc3ccccc3c2n1Cc1cccc(O)c1	0.98	–
CCCCc1nc2c(N)nc3ccccc3c2n1Cc1ccc(O)cc1	3.06	–
CCCCc1nc2c(N)nc3ccccc3c2n1Cc1ccc(NC(=O)CNC(=O)OC(C)(C)C)cc1	4.48	–
CCCCc1nc2c(N)nc3ccccc3c2n1Cc1ccc(NC(=O)OC(C)C)cc1	5.12	–
CCCCc1nc2c(N)nc3ccccc3c2n1Cc1ccc(OC)cc1	4.01	EC50 [2]: 0.232 µM
CCCCc1nc2c(N)nc3ccccc3c2n1Cc1ccc(NC(=O)CCN)cc1	0.131	–
CCCCc1nc2c(N)nc3ccccc3c2n1Cc1ccc(NC(=O)CCCCN)cc1	0.838	–
CCCCc1nc2c(N)nc3ccccc3c2n1Cc1ccc(NC(=O)OCC)cc1	8.78	–
CCCCc1nc2c(N)nc3ccccc3c2n1Cc1ccc(NC(=O)CCCCCNC(=O)OC(C)(C)C)cc1	1.91	–
CCCCC(=O)Nc1ccc(Cn2c(CCCC)nc3c(N)nc4ccccc4c32)cc1	1.59	–
CCCCc1nc2c(N)nc3ccccc3c2n1Cc1cccc(OC)c1	2.5	–
CCCCc1nc2c(N)nc3ccccc3c2n1Cc1ccc(NC(=O)CCCN)cc1	0.159	–
CCCCc1nc2c(N)nc3ccccc3c2n1Cc1cccc(N)c1	5.26	–
CCOCc1nc2c(N)nc3ccccc3c2n1CC(C)(C)O [RESIQUIMOD]	5.3	–
CCCCc1nc2c(N)nc3ccccc3c2n1Cc1ccc(NC(=O)CCCCNC(=O)OC(C)(C)C)cc1	1.95	–
CCCCc1nc2c(N)nc3ccccc3c2n1Cc1ccc(NC(=O)CCCNC(=O)OC(C)(C)C)cc1	1.33	–
CCCCc1nc2c(N)nc3ccccc3c2n1Cc1cccc(NC(=O)OC(C)(C)C)c1	1.24	–
CCCN(CCC)C(=O)C1=Cc2ccc(-c3ccc(C(=O)N4CCCC4)cc3)cc2N=C(N)C1	–	Activity [3]: Active; Activity [4]: Active

Reference: ChEMBL document CHEMBL5365545, “Synthesis and Optimization of 1-Substituted Imidazo[4,5-c]quinoline TLR7 Agonists” (ACS Med Chem Lett, 2023)
